UPR XBP1 act: activators of adaptive XBP1 UPR arm, primary screen, cell-based, CHO-XBP1 luciferase reporter, luminescence, uHTS | IRE1-XBP1 UPR activation; percent of tunicamycin response, DMSO as zero | activation, % at 20 µM | 330,000 compounds, 0.33% hits | AID 463104, 2010;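 active = versus positive control, 20 µM dose yields 30% or more activation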;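 also: 100% = tunicamycin at 10 µg/mL and 0% = DMSO only wells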
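Test system: CHO-XBP1 luciferase reporter cells | Buffer or medium: Serum-containing F12 medium, 10% FBS | Schedule: 6 h compound exposure at 37 °C, 5% CO2 | Detection: Steady-Glo luciferase glow luminescence, 10 min after reagent addition | Read-out basis: Activation, % of tunicamycin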
ABHD5 PLIN5 PPI: ABHD5-PLIN5 interaction inhibitors, primary screen, cell lysate, split luciferase complementation, luminescence | Perilipin-5 (Homo sapiens) + 1-acylglycerol-3-phosphate O-acyltransferase ABHD5 (Homo … | AID 602281, 2012 | 360,000 compounds, 0.78% hits | Split G. princeps luciferase complementation, 4 h | inhibition, % at 4 µM;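 active = inhibition above the mean inhibition across every tested compound plus 3 SD, cut at about 22% in these data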;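 also: 0% = DMSO only wells and the 100% control is not disclosed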
Exocytosis inh: LAMP-1 surface exposure blockers, TALL-104 cells – cell-based, flow cytometry, MLPCN library, primary screen; TALL-104 LAMP-1 surface exposure; cells stimulated with thapsigargin and PMA; inhibition, % at 10 µM; 360,000 compounds, 0.66% hits;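 active = inhibition above about 55%, limit read from the data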
Mdm2 MdmX PPI: inhibitors of human Mdm2-MdmX association, primary screen, cell-based, luminescence, split luciferase, SaOS-2, uHTS; inhibition, % at 8 µM; Protein Mdm4 (Homo sapiens) + E3 ubiquitin-protein ligase Mdm2 (Homo sapiens), …; AID 485346, 2010; SaOS-2 split-luciferase Mdm2/MdmX complementation; 330,000 compounds, 3% hits;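 active = inhibition of at least 50% at 8 µM in the primary screen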
Target sequence (O15151 whole entry, looked up): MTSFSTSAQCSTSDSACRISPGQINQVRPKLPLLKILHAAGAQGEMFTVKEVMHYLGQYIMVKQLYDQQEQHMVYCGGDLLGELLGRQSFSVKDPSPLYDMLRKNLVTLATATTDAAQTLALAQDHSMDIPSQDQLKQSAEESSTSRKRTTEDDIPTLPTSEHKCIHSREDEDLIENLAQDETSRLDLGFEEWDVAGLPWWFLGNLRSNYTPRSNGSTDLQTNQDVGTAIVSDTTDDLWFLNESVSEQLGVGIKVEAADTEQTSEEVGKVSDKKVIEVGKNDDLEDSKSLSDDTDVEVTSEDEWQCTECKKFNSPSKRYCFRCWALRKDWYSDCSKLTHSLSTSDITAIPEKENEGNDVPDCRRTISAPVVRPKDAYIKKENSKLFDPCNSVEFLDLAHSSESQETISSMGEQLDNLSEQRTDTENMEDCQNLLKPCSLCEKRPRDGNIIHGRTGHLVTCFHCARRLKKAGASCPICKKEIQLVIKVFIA
Target sequence (Q00987 whole entry, looked up): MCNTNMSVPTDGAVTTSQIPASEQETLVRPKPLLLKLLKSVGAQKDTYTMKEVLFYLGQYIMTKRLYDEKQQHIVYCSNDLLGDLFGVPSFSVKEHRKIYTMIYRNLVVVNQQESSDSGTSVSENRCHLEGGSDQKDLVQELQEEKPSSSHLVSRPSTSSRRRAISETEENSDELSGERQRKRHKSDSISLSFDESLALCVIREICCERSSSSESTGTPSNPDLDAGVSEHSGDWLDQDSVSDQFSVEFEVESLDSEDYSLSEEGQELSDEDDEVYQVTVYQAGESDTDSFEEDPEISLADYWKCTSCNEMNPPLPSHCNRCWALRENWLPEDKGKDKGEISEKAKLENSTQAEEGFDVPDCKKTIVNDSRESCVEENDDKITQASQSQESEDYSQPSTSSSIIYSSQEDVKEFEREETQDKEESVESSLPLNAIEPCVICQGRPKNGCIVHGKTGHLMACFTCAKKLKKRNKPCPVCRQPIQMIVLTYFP
CHOP UPR activ: activators of apoptotic CHOP UPR arm, primary screen, cell-based, CHO-CHOP luciferase reporter, luminescence, uHTS | activation, % at 10 µM | UPR activation; percent of tunicamycin response over DMSO baseline | 330,000 compounds, 0.34% hits;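 active = at 10 µM dose, activation of 40% or more, normalized to positive control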;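 also: 100% = tunicamycin at 10 µg/mL and 0% = DMSO alone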
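Evaluation: % reporter activation, DMSO baseline versus tunicamycin full activation; System: CHO-CHOP luciferase reporter cell line; Input: 500 cells/well; Incubation: 6 h compound treatment, 37 °C; Measured by: Steady-Glo luciferase luminescence; Dosing: one dose, 10 µM in 0.5% DMSO; Buffer or medium: F12 medium, 10% FBS; Benchmarks: positive tunicamycin 10 µg/mL, negative DMSO alone.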
ABHD5 PLIN5 conf: ABHD5-PLIN5 interaction inhibitors, confirmation, biochemical, luminescence; shares compounds with ABHD5 PLIN5 PPI; 2,200 compounds, 67% hits; inhibition, % at 4 µM; in the data active = inhibition above about 23%;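 also: 0% = DMSO vehicle wells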
HNF4 counter: HNF4 dimerization inhibitors, counter-screen for ABHD5-PLIN5 interaction inhibitor project, biochemical, split-luciferase complementation, luminescence | inhibition, % at 4 µM | shares compounds with ABHD5 PLIN5 PPI | 2,200 compounds, 77% hits | AID 651674, 2012;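 active = mean inhibition across replicate wells exceeding the computed hit threshold, cut at about 13% in these data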;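 also: light from luciferase halves that rejoin when HNF4 fusion proteins dimerize; 0% = DMSO only wells and the 100% control is not given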
* marks the source's active call; other numbers are inactive results. In the library only some 4% were active in any assay of this set; here they are far more common.

`COc1ccc2c(C#CCCO)c(-c3ccc(S(C)(=O)=O)cc3)sc2c1` gave UPR XBP1 act 13.0, ABHD5 PLIN5 PPI 30.4*, Exocytosis inh -0.6, Mdm2 MdmX PPI 41.9, CHOP UPR activ 1.0, ABHD5 PLIN5 conf 16.6 and HNF4 counter 2.6.
Cc1ccc(Cc2c(-c3ccco3)nc3ccc(C)cn23)cc1 was read as ABHD5 PLIN5 PPI 37.2*, Exocytosis inh 26.2, ABHD5 PLIN5 conf 14.2 and HNF4 counter 34.2*.
Screening Cc1ccnc(NC(=S)NC(=O)/C=C/c2ccco2)c1 returned UPR XBP1 act 2.1, ABHD5 PLIN5 PPI 23.5*, Exocytosis inh 3.8, Mdm2 MdmX PPI -0.4, CHOP UPR activ 6.8, ABHD5 PLIN5 conf 2.4 and HNF4 counter 11.1.
CCN(C(=O)COC(=O)/C(=C/c1ccccc1)n1nnnc1C)C1CCCCC1 was read as UPR XBP1 act 0.1, ABHD5 PLIN5 PPI 34.1*, Exocytosis inh -2.1, Mdm2 MdmX PPI 30.9, CHOP UPR activ -0.4, ABHD5 PLIN5 conf 51.6* and HNF4 counter 35.7*.
For CCOc1ccccc1NC(=O)C(=O)/C=C(\O)c1cc(OC)ccc1OC the results were UPR XBP1 act 2.3, ABHD5 PLIN5 PPI 7.7, Exocytosis inh 3.3, Mdm2 MdmX PPI 21.5 and CHOP UPR activ -0.3.
CC1(C(=O)O)CCC(C(=O)Nc2ccccc2O)C1(C)C (configuration not stated) was read as UPR XBP1 act 0.7, ABHD5 PLIN5 PPI -0.2, Exocytosis inh 10.8, Mdm2 MdmX PPI 28.5 and CHOP UPR activ -1.6.
`CCOC(=O)C(=Cc1c[nH]c2ccc(S(=O)(=O)N(C)C)cc12)C(=O)OCC` gave UPR XBP1 act -2.5, ABHD5 PLIN5 PPI 51.5*, Exocytosis inh -0.4, Mdm2 MdmX PPI 25.1, CHOP UPR activ 9.7, ABHD5 PLIN5 conf 63.1* and HNF4 counter 58.0*.
For O=C(CCN1C(=O)S/C(=C\c2ccccc2)C1=O)N1CCCCC1 the results were UPR XBP1 act 5.0, ABHD5 PLIN5 PPI 11.9, Exocytosis inh -11.4, Mdm2 MdmX PPI 1.3 and CHOP UPR activ 3.1.
Screening CCN(CCNC(=O)C1CCN(S(=O)(=O)c2c(C)noc2C)CC1)c1ccccc1 returned UPR XBP1 act 0.8, ABHD5 PLIN5 PPI -1.2, Exocytosis inh 0.1, Mdm2 MdmX PPI 11.6 and CHOP UPR activ 0.5.
Cn1ccnc1Sc1cc(NCCCO)c([N+](=O)[O-])c2nonc12 was read as UPR XBP1 act -7.0, ABHD5 PLIN5 PPI 25.9*, Exocytosis inh 5.2, Mdm2 MdmX PPI 26.2, CHOP UPR activ -1.9, ABHD5 PLIN5 conf 29.4* and HNF4 counter 94.6*.
For O=C(O)c1ccc2nc(-c3ccco3)c(-c3ccco3)nc2c1 the results were UPR XBP1 act -0.2, ABHD5 PLIN5 PPI 26.9*, Exocytosis inh -1.4, Mdm2 MdmX PPI 4.0, CHOP UPR activ 2.2, ABHD5 PLIN5 conf 82.2* and HNF4 counter 94.0*.
For COc1cc(CNC(C)(C)CO)cc(Br)c1OCc1ccc(Cl)cc1 the results were UPR XBP1 act 0.8, ABHD5 PLIN5 PPI 28.0*, Exocytosis inh 21.7, Mdm2 MdmX PPI 49.5, CHOP UPR activ 0.7, ABHD5 PLIN5 conf 13.1 and HNF4 counter 0.1.
`COCCNC(=O)C(c1ccc(O)cc1)N(Cc1cccs1)C(=O)CCC(=O)Nc1ccccn1` (configuration not stated) gave UPR XBP1 act 0.8, ABHD5 PLIN5 PPI -5.2, Exocytosis inh -3.1, Mdm2 MdmX PPI 33.7 and CHOP UPR activ -0.2.
For Cc1ccc2cccnc2c1NC(=S)NC(=O)c1ccccc1 the results were UPR XBP1 act 1.4, ABHD5 PLIN5 PPI 35.5*, Exocytosis inh 4.8, Mdm2 MdmX PPI 0.5, CHOP UPR activ -2.0, ABHD5 PLIN5 conf 14.5 and HNF4 counter 31.6*.
`Brc1ccc2nc(-c3ccco3)c(Cc3ccccc3)n2c1` gave ABHD5 PLIN5 PPI 59.1*, Exocytosis inh 46.4, ABHD5 PLIN5 conf 63.3* and HNF4 counter 94.6*.
For CC1CCN(S(=O)(=O)c2ccc(NC(=O)Cn3nnc(-c4ccccc4)n3)cc2)CC1 the results were UPR XBP1 act 1.9, ABHD5 PLIN5 PPI 26.1*, Exocytosis inh 1.5, Mdm2 MdmX PPI 7.5, CHOP UPR activ 0.4, ABHD5 PLIN5 conf 52.9* and HNF4 counter -1.3.
Screening COC(=O)c1ccc2nc(-c3ccco3)c(Cc3cccc(F)c3)n2c1 returned ABHD5 PLIN5 PPI 56.8*, Exocytosis inh 21.4, ABHD5 PLIN5 conf 48.2* and HNF4 counter 83.0*.
For N=C1C=CC(=C(c2ccc(N)cc2)c2ccc(N)cc2)C=C1 the results were ABHD5 PLIN5 PPI 33.8*, Exocytosis inh 3.2, ABHD5 PLIN5 conf 56.1* and HNF4 counter 59.5*.
Screening O=C(CN1CCOCC1)Nc1ncc(Cc2ccccc2Cl)s1 returned UPR XBP1 act -2.8, ABHD5 PLIN5 PPI 0.2, Exocytosis inh -4.7, Mdm2 MdmX PPI -14.2 and CHOP UPR activ -0.3.
`O=C(/C=C/c1ccco1)NC1CCCC1` gave UPR XBP1 act -1.6, ABHD5 PLIN5 PPI 6.1, Exocytosis inh -2.2, Mdm2 MdmX PPI 0.8 and CHOP UPR activ 2.1.
`CCCCn1c(=O)c2c(c3ccccc31)OCC(=O)N2` gave UPR XBP1 act 6.2, Mdm2 MdmX PPI 3.5 and CHOP UPR activ 0.1.
Screening O=C(Cc1ccccc1)NCC(=O)OCc1cccc([N+](=O)[O-])c1 returned UPR XBP1 act -2.9, ABHD5 PLIN5 PPI -1.8, Exocytosis inh -1.2, Mdm2 MdmX PPI 0.9 and CHOP UPR activ 2.1.
For c1cncc(-c2ccc3ncnc(NCc4cccs4)c3c2)c1 the results were UPR XBP1 act 5.3, ABHD5 PLIN5 PPI 1.2, Exocytosis inh -4.0, Mdm2 MdmX PPI 16.9 and CHOP UPR activ -0.1.
CCCOc1c(Br)cc(C(N)=O)cc1OCC was read as UPR XBP1 act 2.1, ABHD5 PLIN5 PPI -3.8, Exocytosis inh -0.8, Mdm2 MdmX PPI 22.4 and CHOP UPR activ -0.2.
